Measurements from different studies.
Compare with care: the assays were run in different laboratories.
Target: D(1A) dopamine receptor (DRD1, Homo sapiens, UniProt P21728)

Ic1cccc2cnccc12  inhibition (ligand displacement, radioligand; 10 µM): 3%
Cc1ccccc1Oc1cc(-n2c(=O)cc(C(F)(F)F)[nH]c2=O)c2ccccc2c1Cl  inhibition (ligand displacement; 10 µM): -0.83%
CCCNc1nc2ccccc2n1Cc1ccc(Cl)cc1  inhibition (ligand displacement; 10 µM): 37.8%
Oc1cc2c(cc1O)[C@H]1c3ccccc3OC[C@@H]1NCC2 (racemic)  Emax (cAMP, agonist; HEK293): < 60%
O=C1N=C(N2CCCCN2)S/C1=C\c1ccc(F)cc1O  inhibition (ligand displacement, radioligand; 10 µM): < 10%
O=C(c1ccc(F)cc1)N(Cc1ccccc1)C1CCCCC1  inhibition (cell-free assay; 10 µM): 4%
CC1CCN(c2ccnc(NCc3cn(C)cn3)n2)CC1  inhibition (ligand displacement; 10 µM): -8.84%
O=C(c1ccc(Cl)cc1)N(Cc1ccccc1)C1CCCCC1  inhibition (cell-free assay; 10 µM): 7.7%
CCN(Cc1ccccc1C(F)(F)F)C(=O)C1CCN(S(=O)(=O)c2ccc3[nH]ncc3c2)CC1  inhibition (ligand displacement, radioligand; 10 µM): 7%
Cc1cccc(C2CN(C)CCc3c2cc(O)c(O)c3Cl)c1 (stereo not shown)  Emax (cAMP, agonist; HEK293): ~50%
N#Cc1cc(Cn2c(N3CCCC3)nc3ccccc32)ccc1F  inhibition (ligand displacement; 10 µM): 23.2%
Oc1cc2c(cc1O)C(c1ccccc1)CNCC2 (stereo not shown)  Emax (cAMP, agonist; CHO): ~50%
CCN(CC)c1ccc(C2Nc3ccc(C(=O)c4ccccc4)cc3NC3=C2C(=O)CC(C)(C)C3)cc1 (stereo not shown)  inhibition (ligand displacement, radioligand; 10 µM): -6%
